Here are results for ten molecules from ChEMBL document CHEMBL1121516, “Synthesis and biological activity of fluoroalkylamine derivatives of narcotic analgesics” (J Med Chem, 1980).

Structures are written as SMILES. Calls of active or inactive are those of the source. No cut-off for these calls is given here.

The species named for series [1] is Cavia porcellus. As to the kind of experiment: Agonist potency was evaluated in the guinea pig ileum. The series is classed as functional.
The species named for series [2] is Cavia porcellus. Put plainly: Inhibitory Dose required to reduce electrically stimulated contractions by 50% in guinea pig ileum; I = Infinite. The format is functional.
Series [3] addresses T1, Opioid receptors; mu/kappa/delta (Homo sapiens, UniProt P41145+P41143+P35372). Put plainly: Inhibition of Opioid receptors binding by inhibiting specific [3H]naloxone binding by 50% in the presence of 100 mM NaCl. The series is classed as protein assay, Cavia porcellus.
The species entered for series [4] is Mus musculus. Put plainly: Analgesic activity determined in the mouse hot plate test expressed as ED50; Range is 6.4-12.8. The format is functional.
Series [5] deals with T1, Opioid receptors; mu/kappa/delta. Put plainly: Inhibition of Opioid receptors with [3H]naloxone binding in the absence of NaCl. The series is classed as protein assay, Cavia porcellus.
Series [6] can be described thus: […] (pKa) value was evaluated. The series is classed as physicochemical. In a few lines: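 pKa by potentiometric titration in distilled water at 24 °C. Compound dissolved at 5 to 7.5×10^-3 M and titrated with 0.1039 M NaOH, with pH change followed on a pH meter. Each compound run in triplicate.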
In series [7] the test system is Rattus norvegicus. As to the kind of experiment: Serum citrate level when administered intraperitoneally at dose 45 mg/kg in 7 rats. The format is functional, organism-based. Also on record: dose 45 mg/kg. In a few lines: (§1)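 Male Sprague–Dawley rats (200–225 g), dosed ip. Blood centrifuged to obtain serum, and citrate measured by the Camp and Farmer procedure. Values reported as mg/mL with SE.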

For series [8], the species on record is Mus musculus. As to the kind of experiment: Analgesic activity determined in the mouse hot plate test expressed as ED50.
For series [9], the species on record is Mus musculus. Put plainly: Analgesic activity determined in the mouse hot plate test expressed as ED50; IA means in active to 100. The format is functional, organism-based. In general terms: Hot-plate and tail-flick tests time the reaction to a heat stimulus.
Series [10] is filed under the species Mus musculus. As to the kind of experiment: Analgesic activity determined in the mouse hot plate test expressed as ED50; Range is 17.8-72.1. The format is functional.
The species entered for series [11] is Mus musculus. Put plainly: Analgesic activity determined in the mouse hot plate test expressed as ED50; value ranges from 3.2-6.1. The format is functional.
Series [12] is filed under the species Cavia porcellus. Put plainly: (§2) Antagonist potency was evaluated in the mouse vas deferens relative to naloxone = 1. The format is functional.
The species entered for series [13] is Mus musculus. Put plainly: Analgesic activity determined in the mouse hot plate test expressed as ED50; I = inactive at 40. The series is classed as functional, organism-based.
For series [14], the system named is Rattus norvegicus. Put plainly: Serum citrate level when administered intraperitoneally at dose 12.5 mg/kg in 5 rats. The series is classed as functional, organism-based. The arrangement: dose 12.5 mg/kg. In a few lines: as §1
Series [15] is filed under the species Mus musculus. As to the kind of experiment: Equilibrium dissociation constant (Ke) against response produced by normorphine in the mouse vas deferens. The format is functional.
The species named for series [16] is Mus musculus. The series is described as §2. The format is functional.
The species entered for series [17] is Cavia porcellus. Put plainly: Agonist potency evaluated in the guinea pig ileum. The format is functional.
The species entered for series [18] is Cavia porcellus. Put plainly: Inhibitory Dose required to reduce electrically stimulated contractions by 50% in guinea pig ileum. The series is classed as functional. The settings on record: read-out: ID50 (the source's name).
For series [19], the species on record is Mus musculus. As to the kind of experiment: Analgesic activity determined in the mouse hot plate test expressed as ED50; Range is 6.3-14.8. The series is classed as functional.
The species entered for series [20] is Mus musculus. As to the kind of experiment: Analgesic activity determined in the mouse hot plate test expressed as ED50; value ranges from 12.7-29.8. The format is functional.
Series [21] concerns Rattus norvegicus. As to the kind of experiment: Serum citrate level when administered intraperitoneally at dose 40 mg/kg in 6 rats. The series is classed as functional, organism-based. The arrangement: dose 40 mg/kg. In a few lines:
as §1

For orientation: ED50 means the midpoint of the dose-response relation. As usually defined, the pKa is the negative logarithm of the acid dissociation constant. Low readings indicate a group that gives up its proton readily, high ones a group that holds its proton tightly. Regarding `CS(=O)(=O)O.C[C@H]1C2Cc3ccc(O)cc3[C@@]1(C)CCN2CCF`, the Agonist potency in the series listed under Cavia porcellus [1] is on record as 0. Further, in the series listed under Cavia porcellus [2], the ID50 result was “inactive”. Moreover, the IC50 was found to be 100 nM in series [3] and 50 nM in series [5]. In the series listed under Mus musculus [4], this molecule had an ED50 of 9.16 mg/kg. Moreover, the pKa in series [6] stood at 8.35. In the series on Rattus norvegicus [7], the Level amounted to 121 mg/mL.
Turning to `CN1CC[C@]23c4c5ccc(O)c4O[C@H]2[C@@H](O)C=C[C@H]3[C@H]1C5` [MORPHINE], the ED50 in the series filed under Mus musculus [8] came to 1.2 mg/kg.
With `CCOC(=O)C1(c2ccccc2)CCN(CC(F)F)CC1.Cl`, the ED50 result in the series listed under Mus musculus [9] is “inactive”. Moreover, the IC50 turned out to be 110000 nM in series [3] and 85000 nM in [5]. For the same molecule, the pKa in series [6] was 5.23.
The molecule `CCN1CC[C@]2(C)c3cc(O)ccc3CC1[C@@H]2C.CS(=O)(=O)O` displayed an ED50 in the series listed under Mus musculus [10] of 44.7 mg/kg. Besides, the IC50 turned out to be 200 nM in series [3] and 180 nM in series [5]. Besides, in series [6], the pKa is 9.42.
Regarding `CCOC(=O)C1(c2ccccc2)CCN(CC)CC1.Cl`, it took a dose of 4.4 mg/kg to reach the 50% effect level in the series listed under Mus musculus [11] (ED50). The IC50 is 120000 nM in [3] and 5000 nM in series [5]. Besides, in [6], the pKa was determined as 9.03.
`CS(=O)(=O)O.C[C@H]1C2Cc3ccc(O)cc3[C@@]1(C)CCN2CC(F)(F)F` registered an Agonist potency in the series filed under Cavia porcellus [12] of 0. The results for the IC50 in series [3] and in [5] were 2500 nM and 1700 nM, respectively. In the series listed under Mus musculus [13], the ED50 result is “inactive”. This molecule also came in with a pKa in series [6] of 4.56.
As to `CCOC(=O)C1(c2ccccc2)CCN(CC(F)(F)F)CC1.Cl`, the ED50 result in the series filed under Mus musculus [9] is “inactive”. The IC50 amounted to 60000 nM in [3] and 10000 nM in series [5]. The molecule further registered a pKa in series [6] of 3.13.
With `O=C(O)CF`, the Level in the series on Rattus norvegicus [14] came out at 132 mg/mL.
As to `CS(=O)(=O)O.C[C@H]1C2Cc3ccc(O)cc3[C@@]1(C)CCN2CC(F)F`, in the series filed under Mus musculus [15], the Ke is 2930 nM. This molecule displayed an Antagonist potency in the series filed under Mus musculus [16] of 0.001. Also, in the series listed under Cavia porcellus [17], the Agonist potency was 0.16. Besides, the figures for the IC50 (in the series filed under Cavia porcellus [18]; in series [3]; in series [5]) were 453 nM, 1150 nM and 1000 nM, respectively. In the series filed under Mus musculus [19], this molecule registered an ED50 of 9.7 mg/kg. In [6], this molecule gave a pKa of 6.52.
Molecule `CCOC(=O)C1(c2ccccc2)CCN(CCF)CC1.Cl` returned a 50% effective dose (ED50) in the series listed under Mus musculus [20] of 19.4 mg/kg. This molecule displayed a Level in the series on Rattus norvegicus [21] of 81 mg/mL. Also, the IC50 in series [3] was 64000 nM; in series [5], 20000 nM. In series [6], this molecule registered a pKa of 7.43.
